Assay outcomes from PubChem.
Most compounds without a hit are left out; they make up all but 4.8% or so of the library.
ERa coact pot = enhancers of ERα–SRC-1 coactivator binding, primary screen, biochemical, TR-FRET, ERα LBD, low estradiol | actives 1.3% (n = 86,000) | AID 639, 2007 | coactivator binding (% of control), % at 25.6 µM | TR-FRET ERalpha-LBD/SRC-Cy5 coactivator binding, 2 h; 100 = basal binding, no effect | Estrogen receptor (Homo sapiens), P03372; in the data active means activity above about 200%;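 further: binding measured in presence of low estradiol as agonist stimulus; 0% = peptide alone without receptor and 100% = receptor with peptide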
Pyk2 oligo antag = antagonists of Pyk2 self-association, primary screen, Q293 cells, FERM NanoBiT luminescence, HTS; AID 1347419, 2020; actives 0.83% (n = 99,000); z-score (the deposit names both 25 µM and 10 µM); hits give low values;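 active means Z-score of -3 or lower, scaled per plate to the spread of control and sample wells; inactive means z-score above -3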;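 further: negative z-score means lost luminescence so less FERM oligomerization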
ERb SRC1 inh = inhibitors of ERβ-SRC1 coactivator interaction, primary screen, biochemical, TR-FRET, ERβ LBD, SRC-1 peptide; actives 1.3% (n = 86,000); Estrogen receptor beta (Homo sapiens), Q92731; inhibition, % at 25.6 µM; TR-FRET ER-beta LBD / SRC1-Cy5 peptide binding; receptor agonist-loaded with 1 µM estradiol; AID 633, 2007;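 active means compounds whose percent inhibition of the receptor-coactivator binding signal exceeds about 50% in the single-dose screen, limit read from the data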;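 further: 0% = receptor plus peptide wells without compound and 100% = peptide-only wells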
Target sequence (Q92731 whole entry, looked up, the tested form may be a part): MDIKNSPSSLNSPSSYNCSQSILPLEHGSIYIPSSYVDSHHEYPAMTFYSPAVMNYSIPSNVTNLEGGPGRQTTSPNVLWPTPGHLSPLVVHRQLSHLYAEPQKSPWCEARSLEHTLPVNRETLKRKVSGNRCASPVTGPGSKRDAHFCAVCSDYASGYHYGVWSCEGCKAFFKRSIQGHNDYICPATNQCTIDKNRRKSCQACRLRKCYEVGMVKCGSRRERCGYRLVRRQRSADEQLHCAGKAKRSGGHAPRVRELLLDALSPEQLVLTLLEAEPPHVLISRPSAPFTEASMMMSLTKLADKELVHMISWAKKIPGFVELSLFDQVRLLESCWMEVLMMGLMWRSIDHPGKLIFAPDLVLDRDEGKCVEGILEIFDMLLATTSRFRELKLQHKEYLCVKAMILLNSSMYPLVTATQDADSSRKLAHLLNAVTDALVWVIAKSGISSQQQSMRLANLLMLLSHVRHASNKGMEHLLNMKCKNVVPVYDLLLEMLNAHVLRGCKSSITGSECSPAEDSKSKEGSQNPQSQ
ERa SRC1 inh = ERα–SRC-1 coactivator interaction inhibitors, primary screen, biochemical, TR-FRET, ERα LBD, estradiol-bound; TR-FRET ER-alpha LBD / SRC-1 peptide; inhibition, % at 25.6 µM; actives 1.7% (n = 86,000); AID 629, 2007; in the data active means inhibition above about 50%;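 further: 0% = receptor plus peptide control and 100% = peptide only without receptor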
SF-1 act = activators of human SF-1, primary screen, cell-based, CHO-K1, Gal4-SF-1 LBD, luciferase luminescence; Steroidogenic factor 1 (Homo sapiens), Q13285; CHO-K1 Gal4-SF-1 LBD luciferase reporter; % increase over DMSO SF-1-specific signal; activation, % at 10 µM; actives 1.9% (n = 65,000);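 active means activation above the mean activation of all tested compounds plus 3 SD, cut at about 50% in these data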
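System: CHO-K1 cells with Gal4–hSF-1 LBD chimera plus Gal4-driven luciferase; quantity: 4,000 CHO-K1 cells per well; compound: one dose, 10 µM compound, 1% DMSO; times: 20 h compound treatment, 37 °C; measured by: SteadyLite luciferase luminescence; read-out: percent activation versus DMSO; benchmarks: DMSO and mock-transfected background; replicates: one test per compound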
RORA act = activators of orphan receptor RORA, primary screen, cell-based, luminescence | Nuclear receptor ROR-alpha (Homo sapiens), P35398 | CHO-K1 Gal4-RORA LBD luciferase reporter; percent increase over mock-subtracted basal signal | activation, % at 10 µM | actives 1.5% (n = 65,000) | AID 560, 2006;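 active means activation above the mean of all tested compounds plus 3 SD, cut at about 49% in these data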;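 further: 0% = DMSO-treated RORA cells and 100% = added signal equal to DMSO minus mock-transfected cells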
Starred values were filed as active, the others as inactive; x = no result given; [ ] = another dose, or the depositor's remark.

SMILES	ERa coact pot	Pyk2 oligo antag	ERb SRC1 inh	ERa SRC1 inh	SF-1 act	RORA act
Cc1cc(C(=O)CSc2nnc(-c3ccc(OC(F)F)cc3)o2)c(C)n1Cc1cccs1	149.9	0.34	44.3	54.5*[fluorescence artefact?]	4.5	-20.5
COc1ccc(OCc2nn3c(-c4ccco4)nnc3s2)cc1	98.8	0.08	32.0	23.9	2.0	-2.6
CC1=C(C(=O)OC2CCCCC2)C(c2ccco2)C2=C(CC(C)(C)CC2=O)N1 (configuration not stated)	39.6	-3.34*	-4.4	-13.0	-1.0	14.2
Cc1cccc2c(Cl)cc(=O)[nH]c12	104.3	x	-3.5	-5.6	x	x
O=C(Nc1ccccc1C(=O)O)c1ccc2ccccc2n1	94.3	-2.53	90.7*[fluorescence artefact?]	1.4	80.1*	45.0
O=C(NC1CCS(=O)(=O)C1)c1c(NC(=O)C2COc3ccccc3O2)sc2c1CCCC2 (configuration not stated)	147.5	-0.26	31.7	59.3*	-8.0	-0.4
O=C(CCN1CCc2ccccc2C1)Nc1ccccc1F	110.3	0.06	2.4	-26.0	15.7	2.1
Cc1ccccc1NC(=O)CSc1ccsc1[N+](=O)[O-]	x	-0.16	x	x	x	x
CCc1nnc(NC(=O)CCC(=O)N2CCN(CCOc3ccc(C)cc3)CC2)s1	105.9	1.61	-4.1	-2.7	-7.3	-7.5
COc1cccc2cc(-c3cn4cccc(C)c4n3)c(=O)oc12	x	0.02	x	x	52.8*	24.1
COc1ccc(OC)c(S(=O)(=O)NCCc2ccccc2)c1	100.5	2.25	-2.3	4.7	18.5	4.9
Cc1cc(C(=O)CSc2nnc(-c3ccco3)o2)c(C)n1Cc1ccco1	177.2	-0.86	41.1	53.8*[fluorescence artefact?]	0.6	-2.0
COc1ccc(NC(=O)c2cc(Cl)ccc2NC(=O)c2ccco2)c(OC)c1	217.3*[fluorescence artefact?]	-1.72	10.0	16.2	-2.1	11.3
COc1ccc(CC(=O)Nc2ccc(-c3nnc(-c4ccccc4)o3)cc2)cc1OC	96.8	-0.38	50.7*[fluorescence artefact?]	70.3*[fluorescence artefact?]	-76.7	5.0
Cc1ccccc1Nc1nnc(SCC(=O)NCc2ccco2)s1	50.8	0.2	53.6*	84.8*[fluorescence artefact?]	3.4	12.9
CS(=O)(=O)N(Cc1ccccc1)c1ccc(C(=O)Nc2ccc3c(c2)OCO3)cc1	90.4	-1.7	-7.1	13.6	x	x
CC(=O)NC12CC3CC(C1)CC(C(=O)OCC(=O)Nc1ncc(Cl)c(C)c1Cl)(C3)C2	49.0	2.57	59.6*	74.1*[fluorescence artefact?]	9.7	6.6
COc1ccc(-c2cc(C(=O)Nc3cccc(C(C)=O)c3)no2)cc1	228.3*[fluorescence artefact?]	0.83	9.7	16.1	-8.5	-9.0
CC(=O)Nc1ccc2oc(-c3cc(F)c(F)cc3Cl)nc2c1	123.2	0.04	-6.1	-1.1	52.9*	52.3*
COc1cc(S(=O)(=O)N2CCN(c3ccccc3)CC2)ccc1Cl	126.0	-2.76	-5.0	-0.3	2.8	-6.2
Cc1ccc(-n2c(SCn3nnc4ccccc4c3=O)nnc2-c2cccnc2)c(C)c1	35.6	-0.55	48.2	86.9*[fluorescence artefact?]	-7.6	4.7
Cc1cccc(-n2ncc3c(Nc4ccc(F)cc4)ncnc32)c1	96.8	x	-8.3	-2.6	74.4*	64.0*
Cc1cccc2cc(-c3nc4c(C)cccn4c3NCc3ccco3)c(=O)[nH]c12	93.3	-0.38	3.8	3.3	x	x
COc1ccccc1/C=C/CN1CC(C)OC(C)C1 (configuration not stated)	112.7	0.26	-8.3	-4.9	10.2	-24.3
O=C(COc1cccc(NC(=O)c2cccc([N+](=O)[O-])c2)c1)c1ccc(Br)cc1	x	-0.3	x	x	x	x
SMILES	ERa coact pot	Pyk2 oligo antag	ERb SRC1 inh	ERa SRC1 inh	SF-1 act	RORA act
Cc1cc(C(=O)CSc2nnnn2C)c(C)n1-c1ccc2c(c1)OCCO2	86.9	0.32	17.6	7.7	54.0*	36.1
C/C(N)=C(/C#N)C(=O)CSc1nnc(-c2ccc3c(c2)OCO3)o1	x	0.02	x	x	x	x
O=C(OCC(=O)N1CCN(C(=O)c2ccco2)CC1)c1cc(-c2cccc(Br)c2)nc2ccccc12	163.1	-1.1	4.5	0.8	x	x
FC(F)(F)c1cccc(OCCN2CCN(Cc3ccccc3)CC2)c1	x	1.57	x	x	x	x
Cn1c2c(c(=O)n(C)c1=O)C(C(F)(F)F)(C(F)(F)F)N=C(c1ccc(Cl)cc1)N2	x	-3.32*	x	x	x	x
O=C1NCCN1CCNS(=O)(=O)c1ccc2ccccc2c1	122.4	0.96	-8.5	58.3*[fluorescence artefact?]	8.2	-12.7
CCOc1ccc2nc(NC(=O)CCC(=O)c3cccs3)sc2c1	61.6	0.87	50.9*	59.7*[fluorescence artefact?]	x	x
CC1CCCC(NC(=O)c2ccc3c(=O)n(CC4CCCO4)c(=O)[nH]c3c2)C1C (configuration not stated)	x	-0.3	x	x	-3.6	10.2
N#CC1=C(SCC(=O)NC23CC4CC(CC(C4)C2)C3)NC(=O)C(C#N)C12CCCCC2 (configuration not stated)	93.0	-3.32*	-14.2	-11.1	-13.1	-8.1
CCOC(=O)CSc1nc(-c2ccc3c(c2)OCO3)ccc1C#N	129.2	0.84	0.5	7.1	63.6*	6.8
CCCCOC(=O)c1c(C)oc2ccc(NS(=O)(=O)c3ccc4c5c(cccc35)C(=O)N4)cc12	54.4	-2.15	53.2*	44.9	x	x
O=C(c1cc2c(=O)oc3ccccc3c2s1)N1CCOCC1	107.9	0.36	1.1	-10.4	29.4	46.0
COc1cc2c(cc1NS(=O)(=O)N1CCCCC1)oc1ccccc12	95.4	-0.76	11.0	-2.1	x	x
Cc1cccc(C)c1NC(=O)C(c1cccs1)N(Cc1ccco1)C(=O)Cn1nnc2ccccc21 (configuration not stated)	108.2	-0.7	1.6	7.9	-4.7	2.0
C/C(=N\Nc1nc2c(s1)CCCC2)c1ccccc1	x	0.29	x	x	x	x
CCOCC(=O)Nc1nc2ccc(OCC)cc2s1	81.4	1.14	-10.5	1.4	35.6	11.3
O=C/C(=C\Nc1ccccn1)c1nc2ccccc2o1	114.6	0.47	9.3	14.4	x	x
CCc1ccc2nc(NC(=O)CSCc3c(C)noc3C)sc2c1	83.2	-1.94	91.2*[fluorescence artefact?]	5.5	15.1	24.2
Cc1nc(Cl)c(C(=O)NC(=O)Nc2cccc(C(F)(F)F)c2)c(C)c1[N+](=O)[O-]	119.2	-1.29	-8.3	-9.3	x	x
CCCC(=O)Nc1nc2ccc(OC)cc2s1	103.6	x	-8.1	-12.2	54.2*	56.0*
O=C(Nc1cccc2ccccc12)N1CCN(c2ccccc2)CC1	103.8	-3.82*	-6.9	-19.0	-3.7	2.5
O=C(NCc1ccncc1)C1CCN(S(=O)(=O)Cc2ccccc2)CC1	109.3	0.23	-8.5	-0.5	x	x
Cc1cc(Nc2ccc(Br)cc2F)n2nc(C)nc2n1	116.7	x	-10.9	-2.4	18.8	-14.8
Cc1cccc(NC(=O)NCc2ccc3c(c2)cc(C)n3C)c1	163.2	x	10.1	-0.3	x	x
O=C(NC1CCCC1)c1ccc2nc(-c3ccco3)c(-c3ccco3)nc2c1	10.9	-0.15	93.0*[fluorescence artefact?]	93.6*[fluorescence artefact?]	-9.2	-20.6
